pIC50: −log10 of the molar value. A value given as a limit tells only on which side of the number the result lay.

Cytochrome P450 2D6, sequence (P10635 whole entry): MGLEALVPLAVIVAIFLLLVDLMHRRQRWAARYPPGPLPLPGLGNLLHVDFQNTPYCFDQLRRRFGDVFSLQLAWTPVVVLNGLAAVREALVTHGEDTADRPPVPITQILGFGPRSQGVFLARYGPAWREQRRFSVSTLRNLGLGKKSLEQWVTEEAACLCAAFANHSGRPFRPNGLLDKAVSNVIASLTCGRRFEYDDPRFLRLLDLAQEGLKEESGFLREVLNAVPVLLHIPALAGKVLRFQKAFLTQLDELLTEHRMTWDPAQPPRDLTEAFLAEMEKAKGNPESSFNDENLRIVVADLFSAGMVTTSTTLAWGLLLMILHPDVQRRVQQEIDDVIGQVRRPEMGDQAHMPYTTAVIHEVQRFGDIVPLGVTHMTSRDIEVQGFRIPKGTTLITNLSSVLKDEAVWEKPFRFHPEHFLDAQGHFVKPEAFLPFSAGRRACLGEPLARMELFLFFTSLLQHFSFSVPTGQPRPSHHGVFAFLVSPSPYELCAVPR

The assay deals with Cytochrome P450 2D6 (Homo sapiens, UniProt P10635). The assay can be described thus: Inhibition of human CYP2D6 expressed in Escherichia coli JM109. It is filed as ADME. In a few lines:
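IC50 from inhibition of CYP2D6-catalysed MAMC O-demethylation; values are means of at least three independent experiments ± standard deviation.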
What is called pIC50 is −log10 of the IC50, conventionally taken in molar units. Read a high pIC50 as a small IC50. In turn, `CC(Cc1ccccc1)NC1CC2c3ccccc3CCc3cccc1c32` (configuration not stated) gave a pIC50 of 6.82. In turn, `c1ccc(CCNCCC2c3ccccc3Sc3ccccc32)cc1` showed a pIC50 of 6.59. As for `CC1C2C=C(C=C3c4ccccc4CCc4ccccc43)CC1CC2` (configuration not stated), the figure is 6.68; as for `Cc1ccc2c(c1)C(n1cccc1)c1cccnc1CC2` (configuration not stated), 4.40. As for `CCCCCCCCCCCc1cccn1C1c2ccccc2CCc2ccccc21`, the figure is 5.24. As to `C[N+]1(C)C2CCC1CC(OC1c3ccccc3C=Cc3ccccc31)C2` (configuration not stated), the pIC50 was 4.22. Consider `Nc1ccccc1-c1nc(N)c2ccccc2n1`, for which the pIC50 was 3.77. Next, `O=C1c2ccccc2C(O)C1C1c2ccccc2C=Cc2ccccc21` (configuration not stated): 4.22; `CN(C)CCC1(O)c2ccccc2CCc2ccc3ccccc3c21` (configuration not stated): 7.22; `Cn1ccnc1C(O)C=C(c1ccccc1)c1ccccc1` (configuration not stated): 4.82.

As to `CCC(=O)O/N=C1\c2ccccc2CCc2ncccc21`, the pIC50 was below 3.40. In turn, `C(=C1c2ccccc2CCc2ccccc21)c1ccccc1` gave a pIC50 below 3.70. Consider `CCc1ccccc1C1(Br)C(=O)c2ccccc2C1=O`, for which the pIC50 is 4.08.

Turning to `Fc1ccc(C(OCCN2CCC(CCCc3ccccc3)CC2)c2ccc(F)cc2)cc1`, the pIC50 is 5.92.

Consider `Oc1ccccc1/C=N/c1ccccc1` [2-((PHENYLIMINO)METHYL)PHENOL], for which the pIC50 was below 3.00. As to `COc1ccc2c(c1)[C@]13CCCC[C@@H]1[C@H](C2)N(C)CC3` [DEXTROMETHORPHAN], the pIC50 was 5.47. `CCC(c1ccccc1)c1c(O)c2ccccc2oc1=O` (configuration not stated) [PHENPROCOUMON] gave a pIC50 of 3.28.
